Several values for one entry are separate records, joined by “and”; a condition that tells them apart may be missing. Equal entries are not always repeated.
Columns and labels:
[1] = system: HEK-293T; test: Multiplex assay against HEK293T; assay type: toxicity, cell-based; settings: human
Procedure, shortened: (§1)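 Compound was added to live cells that had been stained at seeding with Hoechst33342, BioTracker Green Microtubule Cytoskeleton Dye, MitoTracker Red and Annexin V Alexa Fluor 680, and imaging followed on a CQ1 microscope at 37°C and 5% CO2. CellPathfinder machine-learning gating divided cells into Hoechst high-intensity objects or normal cells, normal cells into healthy, pyknosed or fragmented nuclei, and pyknosed cells into mitotic or apoptotic. Tubulin, mitochondrial-mass and membrane-permeability phenotypes are per cents of healthy-nucleus cells.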

[2] = system: U2OS; test: Multiplex assay against U2OS; assay type: toxicity, cell-based; settings: human; procedure, shortened: as §1
[3] = 24 h, 10 µM, compound concentration 10 uM
[4] = 48 h, 1 µM, compound concentration 1 uM
[5] = 48 h, 10 µM, compound concentration 10 uM
[6] = 12 h, 1 µM, compound concentration 1 uM
[7] = 12 h, 10 µM, compound concentration 10 uM
[8] = 24 h, 1 µM, compound concentration 1 uM

With `Cc1cc(NC(=O)NCCN2CCC(O)(Cc3ccccc3)CC2)c2ccccc2n1` [PALOSURAN] the “Population Fragmented Nuclei (%)” value [1, 3] was 8% and 7%, the “Population Healthy Nuclei (%)” value [1, 3] was 79% and 83% and the “Population Hoechst High Intensity Objects (%)” value [1, 3] was 4% and 6%. The “Population Membrane Permeable-Phenotype (%)” value [1, 3] was 0%, the “Population Mitochondria Different-Phenotype (%)” value [1, 3] was 43% and 64% and the “Population Mitotic Cells (%)” value [1, 3] was 64% and 48%. The “Population Normal (%)” value [1, 3] was 95% and 93%, the “Population Pyknosed Nuclei (%)” value [1, 3] was 11% and 9% and the “Population Tubulin-Different-Phenotype (%)” value [1, 3] was 32% and 26%. For the same molecule, the “Total Cell Count” value [1, 3] was 598 and 396, the “Population Apoptotic (%)” value [1, 4] was 19% and 32% and the “Population Fragmented Nuclei (%)” value [1, 4] was 15% and 13%. The “Population Healthy Nuclei (%)” value [1, 4] was 79% and 81%, the “Population Hoechst High Intensity Objects (%)” value [1, 4] was 3% and the “Population Membrane Permeable-Phenotype (%)” value [1, 4] was 1% and 0%. For the same molecule, the “Population Mitochondria Different-Phenotype (%)” value [1, 4] was 16% and 24%, the “Population Mitotic Cells (%)” value [1, 4] was 80% and 67% and the “Population Normal (%)” value [1, 4] was 96%. The “Population Pyknosed Nuclei (%)” value [1, 4] was 5%, the “Population Tubulin-Different-Phenotype (%)” value [1, 4] was 12% and 15% and the “Total Cell Count” value [1, 4] was 938 and 552. For the same molecule, the “Population Apoptotic (%)” value [1, 5] was 29% and 41%, the “Population Fragmented Nuclei (%)” value [1, 5] was 15% and 9% and the “Population Healthy Nuclei (%)” value [1, 5] was 75% and 84%. The “Population Hoechst High Intensity Objects (%)” value [1, 5] was 5% and 4%, the “Population Membrane Permeable-Phenotype (%)” value [1, 5] was 0% and the “Population Mitochondria Different-Phenotype (%)” value [1, 5] was 34% and 42%. The “Population Mitotic Cells (%)” value [1, 5] was 70% and 58%, the “Population Normal (%)” value [1, 5] was 94% and 95% and the “Population Pyknosed Nuclei (%)” value [1, 5] was 8% and 6%. The “Population Tubulin-Different-Phenotype (%)” value [1, 5] was 17% and 19%, the “Total Cell Count” value [1, 5] was 874 and 570 and the “Population Apoptotic (%)” value [2, 6] was 80% and 71%. The “Population Fragmented Nuclei (%)” value [2, 6] was 27% and 19%, the “Population Healthy Nuclei (%)” value [2, 6] was 65% and 71% and the “Population Hoechst High Intensity Objects (%)” value [2, 6] was 1% and 0%. The “Population Membrane Permeable-Phenotype (%)” value [2, 6] was 4% and 2%, the “Population Mitochondria Different-Phenotype (%)” value [2, 6] was 2% and 0% and the “Population Mitotic Cells (%)” value [2, 6] was 20% and 28%. For the same molecule, the “Population Normal (%)” value [2, 6] was 98% and 100%, the “Population Pyknosed Nuclei (%)” value [2, 6] was 6% and 9% and the “Population Tubulin-Different-Phenotype (%)” value [2, 6] was 1%. The “Total Cell Count” value [2, 6] was 220 and 145, the “Population Apoptotic (%)” value [2, 7] was 72% and 66% and the “Population Fragmented Nuclei (%)” value [2, 7] was 30% and 17%. The “Population Healthy Nuclei (%)” value [2, 7] was 59% and 70%, the “Population Hoechst High Intensity Objects (%)” value [2, 7] was 3% and the “Population Membrane Permeable-Phenotype (%)” value [2, 7] was 6% and 12%. The “Population Mitochondria Different-Phenotype (%)” value [2, 7] was 1% and 2%, the “Population Mitotic Cells (%)” value [2, 7] was 28% and 33% and the “Population Normal (%)” value [2, 7] was 96%. For the same molecule, the “Population Pyknosed Nuclei (%)” value [2, 7] was 9% and 11%, the “Population Tubulin-Different-Phenotype (%)” value [2, 7] was 1% and 8% and the “Total Cell Count” value [2, 7] was 266 and 107. The “Population Apoptotic (%)” value [2, 8] was 94% and 66%, the “Population Fragmented Nuclei (%)” value [2, 8] was 26% and 17% and the “Population Healthy Nuclei (%)” value [2, 8] was 66% and 74%. For the same molecule, the “Population Hoechst High Intensity Objects (%)” value [2, 8] was 1%, the “Population Membrane Permeable-Phenotype (%)” value [2, 8] was 3% and 7% and the “Population Mitochondria Different-Phenotype (%)” value [2, 8] was 3% and 7%. For the same molecule, the “Population Normal (%)” value [2, 8] was 98%, the “Population Pyknosed Nuclei (%)” value [2, 8] was 6% and 8% and the “Population Tubulin-Different-Phenotype (%)” value [2, 8] was 2% and 3%. For the same molecule, the “Total Cell Count” value [2, 8] was 276 and 173, the “Population Apoptotic (%)” value [2, 3] was 92% and 75% and the “Population Fragmented Nuclei (%)” value [2, 3] was 26% and 19%. The “Population Healthy Nuclei (%)” value [2, 3] was 65% and 74%, the “Population Hoechst High Intensity Objects (%)” value [2, 3] was 3% and the “Population Membrane Permeable-Phenotype (%)” value [2, 3] was 4% and 11%. The “Population Mitochondria Different-Phenotype (%)” value [2, 3] was 0% and 1%, the “Population Normal (%)” value [2, 3] was 96% and the “Population Pyknosed Nuclei (%)” value [2, 3] was 8% and 6%. For the same molecule, the “Population Tubulin-Different-Phenotype (%)” value [2, 3] was 2% and 5%, the “Total Cell Count” value [2, 3] was 297 and 129 and the “Population Apoptotic (%)” value [2, 4] was 96% and 84%. For the same molecule, the “Population Fragmented Nuclei (%)” value [2, 4] was 25% and 15%, the “Population Healthy Nuclei (%)” value [2, 4] was 68% and 73% and the “Population Hoechst High Intensity Objects (%)” value [2, 4] was 1% and 3%. For the same molecule, the “Population Membrane Permeable-Phenotype (%)” value [2, 4] was 5% and 7%, the “Population Mitochondria Different-Phenotype (%)” value [2, 4] was 3% and 5% and the “Population Normal (%)” value [2, 4] was 98% and 97%. The “Population Pyknosed Nuclei (%)” value [2, 4] was 6% and 11%, the “Population Tubulin-Different-Phenotype (%)” value [2, 4] was 3% and 4% and the “Total Cell Count” value [2, 4] was 411 and 233. The “Population Apoptotic (%)” value [2, 5] was 97% and 89%, the “Population Fragmented Nuclei (%)” value [2, 5] was 20% and 16% and the “Population Healthy Nuclei (%)” value [2, 5] was 70% and 72%. For the same molecule, the “Population Hoechst High Intensity Objects (%)” value [2, 5] was 1%, the “Population Membrane Permeable-Phenotype (%)” value [2, 5] was 5% and 7% and the “Population Mitochondria Different-Phenotype (%)” value [2, 5] was 2% and 4%. For the same molecule, the “Population Mitotic Cells (%)” value [2, 5] was 2% and 10%, the “Population Normal (%)” value [2, 5] was 98% and the “Population Pyknosed Nuclei (%)” value [2, 5] was 9% and 10%. The “Population Tubulin-Different-Phenotype (%)” value [2, 5] was 2% and 1% and the “Total Cell Count” value [2, 5] was 421 and 180.

Source: ChEMBL document CHEMBL5724801, “EUbOPEN Chemogenomics Library - Multiplex” (2024)
